Screening results: PubChem, several laboratories
NTR1 agonist: agonists of human NTR1, primary screen, imaging, U2OS cells, beta-arrestin-GFP, high content. Neurotensin receptor type 1 (Homo sapiens), P30989. NTR1-U2OS beta-arrestin-GFP spot imaging, agonist mode. activation, % at 20 µM. actives 0.17% (n = 330,000). AID 493036, 2011;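 active = activation at or above 40% of the spot to cytoplasm intensity ratio, with at least 20 cells analyzed; inconclusive = wells under 20 cells, flagged as cytotoxic or low count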;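 also: 0% = DMSO without peptide and 100% = 100 nM NTR1 peptide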
CaV13 FRET inh: Disruptors of the CACNA1D IQ motif to Ca2+-dependent inactivation inhibitor domain association, primary screening, Förster resonance energy transfer in intact living …; HEK cells, CFP/YFP FRET ICDI-IQ, plate reader, 10 min; percent FRET-ratio fall versus neutral wells; inhibition, % at 12.3 µM; actives 0.098% (n = 340,000);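 active = mean replicate inhibition of at least 30% and at least 1% of replicates passing that level; inconclusive = only one of the two criteria is met; inactive = neither criterion is met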;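 also: 0% = median of the neutral control wells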
Vif imaging: HIV Vif self-association inhibitors, primary screen, imaging, HEK293T, single point. HEK293T cells, Vif self-association by quenched fluorescence, 24 h. inhibition, % at 7.49 µM. actives 0.35% (n = 340,000). AID 602346, 2012; in the data active = inhibition above about 50%, passing the limit was not always enough; inconclusive = no clear call, values can overlap the other calls; inactive = below about 31%
SR-BI DiI-HDL act: activators of SR-BI mediated DiI-HDL uptake, primary screen, ldlA[mSR-BI] CHO cells, DiI fluorescence; AID 504775, 2011; activation, % at 12.5 µM; actives 0.096% (n = 320,000); 3 h; 100 = double the neutral-control signal;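 active = mean replicate activation of at least 60% and every replicate at or above 60%; inconclusive = mean or all-replicate condition met, but not both; inactive = mean below 60% and not all replicates reaching 60%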;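 also: 0% = median plate neutral-control signal and 100% = twice that signal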
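Assay system: CHO ldlA[mSR-BI] cells, LDL receptor-null, SR-BI overexpressing; medium: Ham's F12 with 0.5% BSA, HEPES 25 mM, pH 7.4; also added: DiI-HDL 10 µg/mL; timing: 3 h uptake period with compound, 37 °C; signal: DiI fluorescence, bottom read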
SR-BI HDL uptake: inhibitors of SR-BI mediated HDL lipid uptake, primary screen, ldlA[mSR-BI] cells, fluorescence, single point. Scavenger receptor class B member 1 (Mus musculus), Q61009. ldlA[mSR-BI] CHO cells, DiI-HDL uptake fluorescence, 3 h. inhibition, % at 12.5 µM. actives 0.96% (n = 320,000);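 active = mean replicate inhibition of at least 70% and a set share of replicates each scoring 70 or more; inconclusive = meets just one of the two criteria; inactive = fails both criteria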;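 also: 0% = median of neutral control wells and 100% = median of positive control wells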
Target sequence (Q61009 whole entry, looked up): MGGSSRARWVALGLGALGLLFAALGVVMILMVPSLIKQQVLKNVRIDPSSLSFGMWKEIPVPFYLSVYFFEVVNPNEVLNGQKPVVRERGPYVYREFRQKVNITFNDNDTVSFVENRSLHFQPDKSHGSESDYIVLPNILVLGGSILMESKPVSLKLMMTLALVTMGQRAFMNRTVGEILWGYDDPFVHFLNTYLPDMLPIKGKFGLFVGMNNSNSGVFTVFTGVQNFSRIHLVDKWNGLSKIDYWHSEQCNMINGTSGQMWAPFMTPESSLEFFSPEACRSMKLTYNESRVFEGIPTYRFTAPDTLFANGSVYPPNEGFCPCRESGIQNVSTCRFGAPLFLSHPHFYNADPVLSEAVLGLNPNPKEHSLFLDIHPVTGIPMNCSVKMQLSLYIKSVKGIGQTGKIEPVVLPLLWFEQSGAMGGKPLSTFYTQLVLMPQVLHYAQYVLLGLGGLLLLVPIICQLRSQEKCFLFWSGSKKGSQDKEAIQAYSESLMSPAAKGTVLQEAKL
V-ATPase pH: regulators of yeast V-ATPase proton pumping, primary screen, pHLuorin cytosolic pH fluorescence; S. cerevisiae; response, % at 10 µM; AID 504577, 2011; actives 0.37% (n = 350,000); in the data active = response mostly above about 7.3%, no sharp cut-off; inactive = mostly below about 5.4%; also: actives read high
Active calls of the source: *; i = inactive; u = inconclusive; x = not tested or not shown; + = active, no number; ! = not confirmed by another sample. Most compounds without a hit are left out; they make up all but 1.7% or so of the library.

SMILES	NTR1 agonist	CaV13 FRET inh	Vif imaging	SR-BI DiI-HDL act	SR-BI HDL uptake	V-ATPase pH
COc1ccc(NC(=O)C2CC(=O)N(c3ccccc3F)C2)cc1S(=O)(=O)N1CCCCC1 (stereo not given)	x	-10.6	x	x	x	1.5
CCN(CC)c1ccc2cc(-c3nnc(-c4ccccc4)o3)c(=O)oc2c1	-2.4	x	178.7*	-16.8	16.8	1.1
COc1ccc(CCNC(=O)c2ccc(N(C)S(=O)(=O)c3ccc(C)cc3)cc2)cc1OC	2.2	-4.5	-24.2	-73.8	73.8*	3.6
COc1ccc(C(C)=NNC(=O)c2cccc(S(=O)(=O)N3CCCC3)c2)cc1	-0.9	-6.4	-12.5	18.4	-18.4	-0.4
Cc1ccc(NC2=C(NC(=O)c3ccccc3)C(=O)c3ccccc3C2=O)cc1Cl	7.0	-3.5	-3.8	-79.5	79.5*	1.0
Cc1cccn2c(=O)c3cc(C#N)c(=NC(=O)c4cccs4)n(CC(C)C)c3nc12	17.1	+	-6.2	12.2	-12.2	-3.9
CCOc1ccc(NC(=O)CN(C)C(=O)c2c(C)nn(-c3ccc(F)cc3)c2Cl)cc1OCC	-0.7	-6.2	-0.4	-82.9	83.0*	-0.8
COc1ccc(NC(=O)C2CC(c3c(F)cccc3Cl)=NO2)cc1OC (stereo not given)	1.8	-3.1	-4.5	-22.1	22.1	-4.0
CCn1cc(C(=O)OCC(=O)OC2CC(C)CCC2C(C)C)c(=O)c2ccc(C)nc21 (stereo not given)	16.5	-4.1	-23.6	-81.5	81.5*	2.4
CCCCn1c(NC(=O)c2ccccc2)c(C#N)c2nc3ccccc3nc21	x	2.0	51.8*	-6.9	6.9	2.1
CCOC(=O)c1csc(NC(=O)c2ccc(OC)c(OC)c2)n1	0.4	-9.1	0.0	-77.4	77.4*	-2.0
O=S1(=O)CC(N2CCN(CCO)CC2)CN1Cc1cn(Cc2ccc(F)cc2)nn1 (stereo not given)	x	-6.8	x	x	x	x
O=c1c2ccccc2nnn1CSc1nnc(Nc2ccccc2)s1	6.7	-3.8	50.6*	-6.1	6.1	0.3
COc1ccc2cc(C3OCCO3)c(Cl)nc2c1	0.0	-2.0	-1.7	6.7	-6.7	-0.8
COc1ccc(CN2C(=O)CSCC2(C)C(=O)NC(C)C)cc1 (stereo not given)	x	-9.2	x	x	x	x
Clc1ccc(-n2nnnc2Sc2ncnc3sccc23)cc1	5.2	0.3	184.1*	23.7	-23.7	-3.2
Nc1ccccc1Oc1ccc2ccccc2c1	4.1	-6.7	x	3.6	-3.6	2.2
CCn1c(=NC(=O)c2ccc(S(=O)(=O)N(C)C)cc2)sc2cccc(OC)c21	0.5	1.8	4.4	-3.8	3.8	3.7
CC(C)n1c(-c2ccc(N(C)C)cc2)nc2ccccc21	1.4	x	x	-87.6	87.6*	-2.1
O=C1c2sc3nc4ccccc4n3c2C(=O)N1c1ccccc1Cl	1.4	x	-7.0	1.8	-1.8	10.5*
CCN(CC)C(=O)[C@H]1CC(CC(=O)NCCCOC)C(=O)N2CCc3c([nH]c4ccccc34)[C@]12C (stereo not given in full)	3.0	-3.0	x	-1.2	1.2	0.7
CCOc1ccccc1NC(=O)Nc1cccc(NC(C)=O)c1	0.8	-4.5	-6.1	x	x	-0.6
CCOC(=O)c1ccc(Nc2nc(C)cc(C)c2C#N)cc1	2.5	-5.3	0.0	-73.1	73.1*	3.1
CCC1=NN(C(=O)c2cccc([N+](=O)[O-])c2)C(O)(c2ccc(C)cc2)C1 (stereo not given)	0.4	-20.1	-3.3	-76.0	76.0*	-0.9
COc1ccc(NC(=O)C2CCCN2S(=O)(=O)c2ccc3c(c2)C(C)(C)C(=O)N3C)cc1 (stereo not given)	x	-5.7	-5.0	x	x	x
SMILES	NTR1 agonist	CaV13 FRET inh	Vif imaging	SR-BI DiI-HDL act	SR-BI HDL uptake	V-ATPase pH
COC(=O)[C@]1(Cc2ccccc2)NC=C(C(=O)c2ccccc2)[C@@H]1c1cccs1	x	-4.1	x	x	x	x
C/C(=N/NC(=O)c1ccncc1)c1ccc(NC(=O)c2ccccc2)cc1	1.7	-4.5	-16.8	-8.7	8.7	1.7
COC(=O)[C@@H](Cc1ccccc1)NC(=O)[C@H]1O[C@@H](n2cnc3c(=O)[nH]c(N)nc32)[C@H](O)[C@@H]1O	x	-5.4	x	x	x	x
CCC(C)NC(=O)Cn1c(=O)n(-c2ccccc2)c(=O)c2ccc(C(=O)NCc3ccco3)cc21 (stereo not given)	-2.1	-2.9	60.7*	1.3	-1.3	0.8
COc1cc(C2=NOC(C(=O)N3CCCc4ccccc43)C2)cc(OC)c1OC (stereo not given)	2.0	-3.9	-9.9	-81.8	81.8*	-8.3
COC(=O)c1ccc(C(=O)OC)c(NC(=O)COC(=O)C23CC4CC(CC(O)(C4)C2)C3)c1	2.7	x	51.8*	-19.7	19.7	-3.4
O=S(=O)(c1ccc(NC(=S)NN=Cc2ccccc2O)cc1)N1CCCCC1	x	-6.4	3.6	-91.8	91.8*	-3.5
Cc1nnc(NC(=O)CSc2cn(Cc3ccccc3)c3ccccc23)s1	4.4	-5.4	-7.3	-19.9	19.9	-0.8
COc1ccc(C(=O)NCCN2CCOCC2)cc1S(=O)(=O)Nc1ccc(C)cc1	0.2	-6.6	x	33.9	-33.9	0.7
COC(=O)Cn1c2ccccc2c2nc3ccccc3nc21	0.7	-6.0	-0.8	-98.3	98.3*	-1.4
CCOc1ccccc1NC(=O)Nc1ccsc1C(=O)OC	1.1	x	-9.9	-78.6	78.6*	5.2
CCCCC(CCC(=O)O)(C(=O)OCC)c1csc(Nc2ccccc2)n1 (stereo not given)	-0.5	x	15.5	13.1	-13.1	3.1
CC(C)c1nc2oc3c(NCC4CCCO4)ncnc3c2c2c1COC(C)(C)C2 (stereo not given)	x	-4.2	8.0	-7.0	7.0	-2.3
CCCn1c(=O)[nH]c(=O)c2c1nc(-c1cc([N+](=O)[O-])ccc1Cl)n2CCOC	1.3	-7.4	65.5*	-12.7	12.7	0.8
CCCCCCC12C(=Cc3cc(C)ccc31)c1ccccc1C(CC(=O)NCc1ccccc1)N2C(=O)OC (stereo not given)	x	-5.6	x	x	x	x
CC1CN(S(=O)(=O)c2cccc(C(=O)N3CCC(C(N)=O)CC3)c2)CC(C)O1 (stereo not given)	0.4	-6.6	53.2*	24.1	-24.1	-2.0
COc1ccc(N2CN=C3SCC(=O)N3C2)cc1	-1.8	-3.4	3.6	9.8	-9.8	5.1
CCN1/C(=C/C=C/c2oc3ccc(-c4ccccc4)cc3[n+]2CC)Oc2ccc(-c3ccccc3)cc21	-3.8	-148.1	146.7*	-22.7	22.7	+
C[C@H](CO)N1C[C@H](C)[C@@H](CN(C)C(=O)Nc2cccc(F)c2)OCc2cn(nn2)CCCC1=O	x	-4.3	x	x	x	x
CCN1C(=O)C(CC(=O)Nc2ccc(OC)cc2)N(CCc2ccc(F)cc2)C1=S (stereo not given)	6.1	x	0.3	-24.8	34.8	5.8
